ChEMBL document CHEMBL4359902, “Development of novel chromeno[4,3-c]pyrazol-4(2H)-one derivates bearing sulfonylpiperazine as antitumor inhibitors targeting PI3Kα” (Eur J Med Chem, 2019)

Experiments:
[1] = tested on: HCT-116; assay: Antitumour activity against human HCT116 cells xenografted in nude mouse assessed as tumour growth inhibition at 10 mg/kg, ig administered every 3 days for 3 weeks and measured after 3 weeks relative to control; assay type: functional; details: HCT-116, po, read-out: TGI
Outline: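 HCT-116 cells (5 × 10^6 per animal) injected into right flank of nude mice; at ~100 mm³ tumours, randomized into groups of 6. Dosed 10 mg/kg in 5% CMC-Na intragastrically every three days for three weeks; vehicle control 5% CMC-Na. Body weight and tumour size recorded every three days, volume = 0.5 × length × width²; tumours excised and weighed at end. Mean ± SD.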

[2] = tested on: HCT-116; assay: Antiproliferative activity against human HCT116 cells assessed as reduction in cell viability after 48 hrs by MTT assay; assay type: functional, cell-based; details: HCT-116, 48 h
[3] = tested on: A549; assay: Antiproliferative activity against human A549 cells assessed as reduction in cell viability after 48 hrs by MTT assay; assay type: functional, cell-based; details: A549, 48 h
[4] = tested on: Huh-7; assay: Antiproliferative activity against human HuH7 cells assessed as reduction in cell viability after 48 hrs by MTT assay; assay type: functional, cell-based; details: Huh-7, 48 h
[5] = tested on: HL-60; assay: Antiproliferative activity against human HL60 cells assessed as reduction in cell viability after 48 hrs by MTT assay; assay type: functional, cell-based; details: HL-60, 48 h
[6] = molecular target: T1, Phosphatidylinositol 4,5-bisphosphate 3-kinase catalytic subunit alpha isoform (Homo sapiens, UniProt P42336); assay: Inhibition of PI3Kalpha (unknown origin) using diC8-PI(4,5)P2 as substrate incubated for 3 hrs in presence of ATP by fluorescence polarization assay
T1 sequence (P42336 whole entry, canonical isoform): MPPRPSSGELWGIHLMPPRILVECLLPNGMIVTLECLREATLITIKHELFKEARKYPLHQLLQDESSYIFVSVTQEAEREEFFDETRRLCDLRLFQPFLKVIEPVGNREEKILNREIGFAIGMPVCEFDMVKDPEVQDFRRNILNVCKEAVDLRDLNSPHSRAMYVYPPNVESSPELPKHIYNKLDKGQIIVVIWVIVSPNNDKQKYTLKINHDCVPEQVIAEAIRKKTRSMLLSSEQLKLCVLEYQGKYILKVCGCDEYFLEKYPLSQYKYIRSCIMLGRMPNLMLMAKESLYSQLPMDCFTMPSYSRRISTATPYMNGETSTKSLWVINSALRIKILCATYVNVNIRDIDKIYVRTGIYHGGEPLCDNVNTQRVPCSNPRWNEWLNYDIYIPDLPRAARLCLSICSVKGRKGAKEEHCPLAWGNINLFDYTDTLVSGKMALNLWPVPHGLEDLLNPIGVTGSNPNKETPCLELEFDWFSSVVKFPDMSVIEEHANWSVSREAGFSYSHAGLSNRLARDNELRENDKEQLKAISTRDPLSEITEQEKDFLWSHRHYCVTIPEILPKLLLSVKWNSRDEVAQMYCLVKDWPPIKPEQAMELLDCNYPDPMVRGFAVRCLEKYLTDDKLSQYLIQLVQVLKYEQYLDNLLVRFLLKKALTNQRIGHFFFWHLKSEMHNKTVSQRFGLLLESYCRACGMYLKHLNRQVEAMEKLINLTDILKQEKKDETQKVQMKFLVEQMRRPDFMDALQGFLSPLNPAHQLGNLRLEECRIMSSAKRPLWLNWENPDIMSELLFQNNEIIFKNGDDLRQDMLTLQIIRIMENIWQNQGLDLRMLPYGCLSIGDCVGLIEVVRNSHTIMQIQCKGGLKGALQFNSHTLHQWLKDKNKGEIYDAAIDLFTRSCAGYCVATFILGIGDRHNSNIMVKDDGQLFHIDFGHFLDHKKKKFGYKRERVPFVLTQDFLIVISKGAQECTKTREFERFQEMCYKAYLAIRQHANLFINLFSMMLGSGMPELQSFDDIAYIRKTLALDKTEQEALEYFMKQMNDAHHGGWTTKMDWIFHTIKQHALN
Outline: (§1)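 Fluorescence polarization competition assay, 10 μL reactions at pH 7: 2.5 mM MgCl₂, 5 mM HEPES, ATP, 10 mM DTT, 50 ng PI3K isoform, diC8-PI(4,5)P2 substrate. After 3 h at room temperature, reactions were chelator-quenched. Phosphoinositide binding protein and fluorophore-labelled tracer were added, then 1 h dark equilibration and polarization read.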

[7] = molecular target: Phosphatidylinositol 4,5-bisphosphate 3-kinase catalytic subunit beta isoform (Homo sapiens, UniProt P42338); assay: Inhibition of PI3Kbeta (unknown origin) using diC8-PI(4,5)P2 as substrate incubated for 3 hrs in presence of ATP by fluorescence polarization assay; outline: as §1
Sequence of Phosphatidylinositol 4,5-bisphosphate 3-kinase catalytic subunit beta isoform (P42338 whole entry, canonical isoform): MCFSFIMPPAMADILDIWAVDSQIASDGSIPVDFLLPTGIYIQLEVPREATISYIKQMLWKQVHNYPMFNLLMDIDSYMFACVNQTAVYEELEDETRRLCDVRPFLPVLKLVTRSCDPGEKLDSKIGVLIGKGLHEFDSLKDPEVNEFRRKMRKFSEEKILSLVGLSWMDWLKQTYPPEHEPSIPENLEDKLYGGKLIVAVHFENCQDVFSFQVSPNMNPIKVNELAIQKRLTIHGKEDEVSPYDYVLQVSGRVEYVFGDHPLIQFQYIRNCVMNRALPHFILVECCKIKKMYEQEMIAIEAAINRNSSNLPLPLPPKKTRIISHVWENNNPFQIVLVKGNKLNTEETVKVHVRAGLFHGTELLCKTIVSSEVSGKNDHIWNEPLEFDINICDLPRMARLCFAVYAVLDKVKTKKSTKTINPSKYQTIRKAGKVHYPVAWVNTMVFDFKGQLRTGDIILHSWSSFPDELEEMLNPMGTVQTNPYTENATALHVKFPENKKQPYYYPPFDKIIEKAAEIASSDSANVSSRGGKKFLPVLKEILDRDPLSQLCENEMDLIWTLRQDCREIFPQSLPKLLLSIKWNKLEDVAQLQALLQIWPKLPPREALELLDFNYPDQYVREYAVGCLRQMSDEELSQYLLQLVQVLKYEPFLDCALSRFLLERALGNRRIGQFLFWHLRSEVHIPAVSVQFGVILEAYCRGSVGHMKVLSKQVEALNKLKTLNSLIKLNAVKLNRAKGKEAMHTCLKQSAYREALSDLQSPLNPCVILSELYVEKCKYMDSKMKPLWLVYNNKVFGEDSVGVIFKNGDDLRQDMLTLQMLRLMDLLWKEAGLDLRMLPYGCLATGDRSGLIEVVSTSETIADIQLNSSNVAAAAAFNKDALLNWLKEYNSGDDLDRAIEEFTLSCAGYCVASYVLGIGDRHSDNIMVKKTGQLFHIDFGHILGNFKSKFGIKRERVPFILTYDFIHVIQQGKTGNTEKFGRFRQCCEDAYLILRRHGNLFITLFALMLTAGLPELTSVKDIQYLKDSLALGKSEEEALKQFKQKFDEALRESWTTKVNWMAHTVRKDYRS

[8] = molecular target: Phosphatidylinositol 4,5-bisphosphate 3-kinase catalytic subunit gamma isoform (Homo sapiens, UniProt P48736); assay: Inhibition of PI3Kgamma (unknown origin) using diC8-PI(4,5)P2 as substrate incubated for 3 hrs in presence of ATP by fluorescence polarization assay; outline: as §1
Sequence of Phosphatidylinositol 4,5-bisphosphate 3-kinase catalytic subunit gamma isoform (P48736 whole entry, canonical isoform): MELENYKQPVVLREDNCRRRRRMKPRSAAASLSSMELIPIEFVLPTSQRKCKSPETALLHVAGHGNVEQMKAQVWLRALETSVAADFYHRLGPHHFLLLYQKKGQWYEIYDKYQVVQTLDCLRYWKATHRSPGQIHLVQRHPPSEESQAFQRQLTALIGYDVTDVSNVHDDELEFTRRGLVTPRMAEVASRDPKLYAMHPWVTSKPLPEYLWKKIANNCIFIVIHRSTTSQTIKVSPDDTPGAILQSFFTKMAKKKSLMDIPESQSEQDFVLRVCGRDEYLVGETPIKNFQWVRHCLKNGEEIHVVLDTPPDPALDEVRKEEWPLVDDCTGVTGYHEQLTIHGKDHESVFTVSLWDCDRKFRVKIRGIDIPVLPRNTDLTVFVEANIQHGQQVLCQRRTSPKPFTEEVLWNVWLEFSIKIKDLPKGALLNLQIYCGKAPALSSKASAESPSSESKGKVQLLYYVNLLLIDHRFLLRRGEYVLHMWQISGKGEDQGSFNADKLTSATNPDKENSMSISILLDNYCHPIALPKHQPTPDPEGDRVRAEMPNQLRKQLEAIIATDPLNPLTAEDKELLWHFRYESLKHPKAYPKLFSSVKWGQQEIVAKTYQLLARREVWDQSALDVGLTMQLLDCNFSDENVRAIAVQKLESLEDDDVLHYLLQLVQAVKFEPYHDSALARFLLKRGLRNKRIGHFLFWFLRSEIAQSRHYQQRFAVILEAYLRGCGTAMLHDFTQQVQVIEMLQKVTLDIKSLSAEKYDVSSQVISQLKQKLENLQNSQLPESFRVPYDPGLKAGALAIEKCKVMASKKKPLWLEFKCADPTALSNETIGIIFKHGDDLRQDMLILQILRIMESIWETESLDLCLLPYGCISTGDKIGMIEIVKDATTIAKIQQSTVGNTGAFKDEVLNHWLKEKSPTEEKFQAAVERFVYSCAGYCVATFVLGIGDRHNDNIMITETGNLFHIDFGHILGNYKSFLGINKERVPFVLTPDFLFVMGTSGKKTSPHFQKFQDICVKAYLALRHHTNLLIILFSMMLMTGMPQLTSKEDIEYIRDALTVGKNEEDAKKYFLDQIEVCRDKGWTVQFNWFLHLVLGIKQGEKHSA

[9] = Cytotoxicity against human 293T cells; assay type: cell-based; details: HEK-293T cells
[10] = molecular target: Serine/threonine-protein kinase mTOR (Homo sapiens, UniProt P42345); assay: Inhibition of mTOR (unknown origin)
[11] = molecular target: T1, Phosphatidylinositol 4,5-bisphosphate 3-kinase catalytic subunit alpha isoform; assay: Inhibition of PI3K-alpha in human HCT116 cells assessed as decrease in phosphorylated S6K protein expression level measured after 24 hrs by Western blot analysis; assay type: cell-based
Outline: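 HCT-116 cells exposed for 24 h at 0.25, 0.5 and 1 μM, lysed in RIPA buffer, and analysed by SDS-PAGE/PVDF Western blot for p-Akt (Ser473) and p-S6K. β-actin internal control; densitometry mean ± SEM, n = 3.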

[12] = tested on: HCT-116; assay: Cell cycle arrest in human HCT116 cells assessed as accumulation at G2 phase at 0.25 uM measured after 24 hrs by propidium iodide staining based flow cytometry analysis (reference value: 7.86 %); assay type: functional
[13] = tested on: HCT-116; assay: Cell cycle arrest in human HCT116 cells assessed as accumulation at S phase at 0.25 uM measured after 24 hrs by propidium iodide staining based flow cytometry analysis (reference value: 50.12 %); assay type: functional
[14] = tested on: HCT-116; assay: Cell cycle arrest in human HCT116 cells assessed as accumulation at G1 phase at 0.5 uM measured after 24 hrs by propidium iodide staining based flow cytometry analysis (reference value: 42.01 %); assay type: functional
[15] = tested on: HCT-116; assay: Cell cycle arrest in human HCT116 cells assessed as accumulation at G2 phase at 0.5 uM measured after 24 hrs by propidium iodide staining based flow cytometry analysis (reference value: 7.86 %); assay type: functional
[16] = tested on: HCT-116; assay: Cell cycle arrest in human HCT116 cells assessed as accumulation at G1 phase at 1 uM measured after 24 hrs by propidium iodide staining based flow cytometry analysis (reference value: 42.01 %); assay type: functional
[17] = tested on: HCT-116; assay: Cell cycle arrest in human HCT116 cells assessed as accumulation at G2 phase at 1 uM measured after 24 hrs by propidium iodide staining based flow cytometry analysis (reference value: 7.86 %); assay type: functional
[18] = tested on: HCT-116; assay: Cell cycle arrest in human HCT116 cells assessed as accumulation at S phase at 1 uM measured after 24 hrs by propidium iodide staining based flow cytometry analysis (reference value: 50.12 %); assay type: functional
[19] = tested on: HCT-116; assay: Induction of apoptosis in human HCT116 cells assessed as viable cells at 0.25 uM measured after 24 hrs by annexin-v-FITC/propidium iodide staining based FACScan flow cytometry analysis (reference value: 78.5 %); assay type: functional; details: HCT-116, 24 h, read-out: Activity
[20] = tested on: HCT-116; assay: Induction of apoptosis in human HCT116 cells assessed as early apoptotic cells at 0.25 uM measured after 24 hrs by annexin-v-FITC/propidium iodide staining based FACScan flow cytometry analysis (reference value: 10.0 %); assay type: functional
[21] = tested on: HCT-116; assay: Induction of apoptosis in human HCT116 cells assessed as late apoptotic cells at 0.25 uM measured after 24 hrs by annexin-v-FITC/propidium iodide staining based FACScan flow cytometry analysis (reference value: 9.61 %); assay type: functional
[22] = tested on: HCT-116; assay: Induction of apoptosis in human HCT116 cells assessed as necrotic cells at 0.25 uM measured after 24 hrs by annexin-v-FITC/propidium iodide staining based FACScan flow cytometry analysis (reference value: 1.87 %); assay type: functional
[23] = tested on: HCT-116; assay: Induction of apoptosis in human HCT116 cells assessed as viable cells at 0.5 uM measured after 24 hrs by annexin-v-FITC/propidium iodide staining based FACScan flow cytometry analysis (reference value: 78.5 %); assay type: functional; details: HCT-116, 24 h, read-out: Activity
[24] = tested on: HCT-116; assay: Induction of apoptosis in human HCT116 cells assessed as late apoptotic cells at 0.5 uM measured after 24 hrs by annexin-v-FITC/propidium iodide staining based FACScan flow cytometry analysis (reference value: 9.61 %); assay type: functional
[25] = tested on: HCT-116; assay: Induction of apoptosis in human HCT116 cells assessed as viable cells at 1 uM measured after 24 hrs by annexin-v-FITC/propidium iodide staining based FACScan flow cytometry analysis (reference value: 78.5 %); assay type: functional; details: HCT-116, 24 h, read-out: Activity
[26] = tested on: HCT-116; assay: Induction of apoptosis in human HCT116 cells assessed as necrotic cells at 1 uM measured after 24 hrs by annexin-v-FITC/propidium iodide staining based FACScan flow cytometry analysis (reference value: 1.87 %); assay type: functional
[27] = tested on: HCT-116; assay: Induction of apoptosis in human HCT116 cells assessed as decrease in Bcl-2 protein level measured after 24 hrs by Western blot analysis; assay type: functional, cell-based
Outline: (§2)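 HCT-116 cells treated at 0.25, 0.5 and 1 μM for 24 h, lysed in RIPA buffer with PMSF. Proteins separated by SDS-PAGE (8% or 10%), transferred to PVDF and probed with primary antibodies and HRP secondaries. β-actin served as internal control; bands quantified as bar graphs.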

[28] = tested on: HCT-116; assay: Induction of apoptosis in human HCT116 cells assessed as increase in cleaved caspase-3 protein level measured after 24 hrs by Western blot analysis; assay type: functional, cell-based; outline: as §2

SMILES: O=c1oc2ccccc2c2nn(CN3CCN(S(=O)(=O)c4ccc(Cl)c([N+](=O)[O-])c4)CC3)cc12
- inhibition in vivo at 10 mg/kg [1]: 66.4%
- IC50 [2]: 30 nM
- IC50 [3]: 60 nM
- IC50 [4]: 90 nM
- IC50 [5]: 60 nM
- IC50 [6]: 9 nM
- IC50 [7]: 120 nM
- IC50 [8]: 81 nM
- CC50 [9]: 386000 nM
- IC50 [10]: 9380 nM
- inhibition [11]: Dose-dependent effect
- Activity [12]: 10.73%
- Activity [13]: 42.4%
- Activity [14]: 50.95%
- Activity [15]: 9.52%
- Activity [16]: 58.13%
- Activity [17]: 8.09%
- Activity [18]: 33.78%
- viability at 0.25 µM [19]: 56%
- Activity [20]: 16.1%
- Activity [21]: 21%
- Activity [22]: 6.98%
- viability at 0.5 µM [23]: 46%
- Activity [24]: 30.8%
- viability at 1 µM [25]: 36.6%
- Activity [26]: 1.04%
- Activity [27]: Dose-dependent effect
- Activity [28]: Dose-dependent effect
